The results in this text go back to ChEMBL document CHEMBL1154614, “Synthesis and evaluation of stable bidentate transition metal complexes of 1-(chloromethyl)-5-hydroxy-3-(5,6,7-trimethoxyindol-2-ylcarbonyl)-2,3-dihydro-1H-pyrrolo[3,2-f]quinoline (seco-6-azaCBI-TMI) as hypoxia selective cytotoxins” (J Med Chem, 2009).

For data set [1], the system named is A549. Kind of data set: Hypoxic cytotoxicity ratio, ratio of IC50 for human A549 cells under aerobic condition to IC50 for human A549 cells after 4 hrs under hypoxic condition. Format: functional. In short, it runs like this:
(§1)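 Attached log-phase cells given 4 h compound exposure in parallel under oxic and hypoxic conditions; compounds in DMSO, final DMSO <1%. IC50 for inhibition of cell proliferation. Ratio = aerobic IC50/hypoxic IC50, calculated within each experiment.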

For data set [2], the system named is A549. Nature of the data set: Cytotoxicity against human A549 cells after 4 hrs under aerobic conditions. Format: functional, cell-based. To be noted: A549, 4 h. In short, it runs like this: (§2)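 Attached log-phase cells exposed to compound for 4 h under aerobic conditions; compounds formulated in DMSO, final DMSO <1%. IC50 = concentration giving 50% inhibition of cell proliferation. Mean ± SEM of >2 determinations.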

Data set [3] concerns SK-OV-3. Nature of the data set: Cytotoxicity against human SKOV3 cells after 4 hrs under aerobic conditions. The format is functional, cell-based. The note with it: SK-OV-3, 4 h. A digest of the protocol: as §2
The test system of data set [4] is SK-OV-3. Nature of the data set: Hypoxic cytotoxicity ratio, ratio of IC50 for human SKOV3 cells under aerobic condition to IC50 for human SKOV3 cells after 4 hrs under hypoxic condition. Format: functional. A digest of the protocol:
as §1

A short description of data set [5]: Solubility in alpha-MEM in presence of FCS. The note with it: alpha-MEM with FCS. Format: physicochemical.
For another data set, the system named is UV4. Nature of the data set: Cytotoxicity against hamster UV4 cells after 4 hrs under aerobic conditions. The note with it: Cricetulus griseus, UV4, 4 h. The format is cell-based. A digest of the protocol: as §2
The test system of the next data set is CHO-AA8. Kind of data set: Cytotoxicity against hamster AA8 cells after 4 hrs under aerobic conditions. The note with it: Cricetulus griseus, CHO-AA8, 4 h. The format is cell-based. A digest of the protocol:
as §2

A short description of data set [6]: Cytotoxicity against mouse EMT6V cells after 4 hrs under aerobic conditions. Format: functional, cell-based. In short, it runs like this:
as §2

Turning to `COc1ccc2[nH]c(C(=O)N3CC(CCl)c4c3cc(O)c3ncccc43)cc2c1` (stereo not given), the “Ratio IC50” value with A549 [1] is given as 1.51; in the data set with SK-OV-3 [4], 0.91. For the same molecule, the 50% inhibitory concentration (IC50) (commonly the concentration that gives 50% inhibition) in the data set on A549 [2] came out at 80 pM; with SK-OV-3 [3], 270 pM. In addition, the solubility – broadly, the concentration that dissolves in the medium under given conditions – in data set [5] amounted to 110 µM.
As to `CN(C)CCOc1ccc2[nH]c(C(=O)N3CC(CCl)c4c3cc(O)c3ncccc43)cc2c1` (stereo not given), the “Ratio IC50” value with A549 [1] is reported as 1.11; in the data set with SK-OV-3 [4], 0.56. Also, the IC50 in the data set on UV4 was 1700 pM; in the data set with A549 [2] it was 1300 pM; in the data set with CHO-AA8, 4400 pM; in data set [6], 740 pM; in the data set on SK-OV-3 [3] it was 6900 pM. For the same molecule, the solubility in data set [5] was found to be 32 µM.
`COc1ccc(/C=C/C(=O)N2CC(CCl)c3c2cc(O)c2ncccc32)cc1` (stereo not given): the IC50 is 90 pM in the data set with A549 [2] and 290 pM in the data set on SK-OV-3 [3]. Also, in data set [5], the solubility was found to be 40 µM.
As for `COc1cc2cc(C(=O)N3C[C@@H](CCl)c4c3cc(O)c3ncccc43)[nH]c2c(OC)c1OC`, the half-inhibitory concentration (IC50) came out at 40 pM in the data set with UV4; 40 pM in the data set on A549 [2]; 70 pM with CHO-AA8; 30 pM in data set [6]; 110 pM in the data set on SK-OV-3 [3].
Take `CN(C)CCOc1ccc(/C=C/C(=O)N2CC(CCl)c3c2cc(O)c2ncccc32)cc1` (stereo not given): the “Ratio IC50” value is recorded as 0.86 with A549 [1] and 0.65 in the data set with SK-OV-3 [4]. Moreover, the concentration for half-maximal inhibition (IC50) in the data set on UV4 amounted to 730 pM; in the data set with A549 [2] it was 920 pM; in the data set with CHO-AA8, 2600 pM; in data set [6], 580 pM; with SK-OV-3 [3] it was 1900 pM. Moreover, the solubility in data set [5] worked out at 860 µM.
`COc1cc2cc(C(=O)N3C[C@H](CCl)c4c3cc(O)c3ncccc43)[nH]c2c(OC)c1OC`: the IC50 was determined as 4600 pM in the data set with UV4; 8800 pM in the data set with A549 [2]; 22000 pM in the data set with CHO-AA8; 7300 pM in data set [6]; 8500 pM in the data set with SK-OV-3 [3].
For the molecule `COc1ccc(/C=C/C(=O)N2CC(CCl)c3c2cc(O)c2ncccc32)cc1O` (stereo not given), the IC50 in the data set on A549 [2] was found to be 180 pM; in the data set with SK-OV-3 [3], 170 pM. The solubility in data set [5] was found to be 110 µM.
On to `COc1cc2cc(C(=O)N3CC(CCl)c4c3cc(O)c3ncccc43)[nH]c2c(OC)c1OC` (racemic), for which the “Ratio IC50” value in the data set on A549 [1] was 0.76; in the data set on SK-OV-3 [4], 0.69. Also, the IC50 worked out at 70 pM in the data set on UV4; 60 pM in the data set with A549 [2]; 140 pM in the data set on CHO-AA8; 50 pM in data set [6]; 260 pM in the data set with SK-OV-3 [3]. In addition, in data set [5], the solubility came to 30 µM.
